Measurements as given in ChEMBL document CHEMBL1145884, “Synthesis and biological activity of novel 1beta-methylcarbapenems with oxyiminopyrrolidinylamide moiety” (2003).
In brackets after ≈: the same amount, converted by molar mass. Each block holds one compound with its values, some of them ahead of it.

Tests used:
Escherichia coli [1] = assay: Antibacterial activity against Escherichia coli 078; format: functional
Outline: (§1)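 MIC was determined by agar dilution on Mueller–Hinton medium.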

Escherichia coli [2] = assay: Antibacterial activity against Escherichia coli 1507E; format: functional; outline: as §1
Enterobacter cloacae [3] = assay: Antibacterial activity against Enterobacter cloacae 1321E; format: functional; outline: as §1
Klebsiella aerogenes = assay: Antibacterial activity against Klebsiella aerogenes 1522E; format: functional; outline: as §1
Pseudomonas aeruginosa [4] = assay: Antibacterial activity against Pseudomonas aeruginosa 1771M; format: functional; outline: as §1
Pseudomonas aeruginosa [5] = assay: Antibacterial activity against Pseudomonas aeruginosa 9027; format: functional; outline: as §1
Salmonella typhimurium [6] = assay: Antibacterial activity against Salmonella Typhimurium; format: functional, Salmonella enterica subsp. enterica serovar Typhimurium; details: Salmonella enterica; outline: as §1
Pseudomonas aeruginosa [7] = assay: Antibacterial activity against Pseudomonas aeruginosa 1592E
[8] = Compound was evaluated for its relative half life of hydrolysis to meropenem by partially purified porcine renal dihydropeptidase-I (DHP-I); format: functional; details: Sus scrofa
Enterobacter cloacae [9] = assay: Compound was evaluated for its antibacterial activity against Enterobacter cloacae P99; format: functional
Escherichia coli [10] = assay: Compound was evaluated for its antibacterial activity against Escherichia coli CCARM 1116 MDR; format: functional
Escherichia coli [11] = assay: Compound was evaluated for its antibacterial activity against Escherichia coli CCARM 1117 MDR; format: functional
Escherichia coli [12] = assay: Compound was evaluated for its antibacterial activity against Escherichia coli DC 0; format: functional
Escherichia coli [13] = assay: Compound was evaluated for its antibacterial activity against Escherichia coli DC 2; format: functional
Escherichia coli [14] = assay: Compound was evaluated for its antibacterial activity against Escherichia coli TEM; format: functional
Escherichia coli [15] = assay: Compound was evaluated for its antibacterial activity against Escherichia coli 0157:H7; format: functional
Escherichia coli [16] = assay: Compound was evaluated for its antibacterial activity against Escherichia coli ATCC 25922; format: functional
Escherichia coli [17] = assay: Compound was evaluated for its antibacterial activity against Escherichia coli CCARM 1108 MDR; format: functional
Escherichia coli [18] = assay: Compound was evaluated for its antibacterial activity against Escherichia coli CCARM 1109 MDR; format: functional
Escherichia coli [19] = assay: Compound was evaluated for its antibacterial activity against Escherichia coli CCARM 1111 MDR; format: functional
Escherichia coli [20] = assay: Compound was evaluated for its antibacterial activity against Escherichia coli CCARM 1112 MDR; format: functional
Escherichia coli [21] = assay: Compound was evaluated for its antibacterial activity against Escherichia coli CCARM 1113 MDR; format: functional
Escherichia coli [22] = assay: Compound was evaluated for its antibacterial activity against Escherichia coli CCARM 1114 MDR; format: functional
Escherichia coli [23] = assay: Compound was evaluated for its antibacterial activity against Escherichia coli CCARM 1115 MDR; format: functional
Klebsiella pneumoniae [24] = assay: Compound was evaluated for its antibacterial activity against Klebsiella pneumoniae 8 ESBL; format: functional
Klebsiella pneumoniae [25] = assay: Compound was evaluated for its antibacterial activity against Klebsiella pneumoniae 9 ESBL; format: functional
Klebsiella oxytoca = assay: Compound was evaluated for its antibacterial activity against Klebsiella oxytoca 1082E; format: functional
Klebsiella pneumoniae [26] = assay: Compound was evaluated for its antibacterial activity against Klebsiella pneumoniae 1 ESBL; format: functional
Klebsiella pneumoniae [27] = assay: Compound was evaluated for its antibacterial activity against Klebsiella pneumoniae 10 ESBL; format: functional
Klebsiella pneumoniae [28] = assay: Compound was evaluated for its antibacterial activity against Klebsiella pneumoniae 3 ESBL; format: functional
Klebsiella pneumoniae [29] = assay: Compound was evaluated for its antibacterial activity against Klebsiella pneumoniae 4 ESBL; format: functional
Klebsiella pneumoniae [30] = assay: Compound was evaluated for its antibacterial activity against Klebsiella pneumoniae 5 ESBL; format: functional
Pseudomonas aeruginosa [31] = assay: Compound was evaluated for its antibacterial activity against Pseudomonas aeruginosa 1 MDR; format: functional
Pseudomonas aeruginosa [32] = assay: Compound was evaluated for its antibacterial activity against Pseudomonas aeruginosa 2 MDR; format: functional
Pseudomonas aeruginosa [33] = assay: Compound was evaluated for its antibacterial activity against Pseudomonas aeruginosa ATCC 27853; format: functional
Shigella sonnei = assay: Compound was evaluated for its antibacterial activity against Shigella sonnei ATCC 9290; format: functional
Salmonella enteritidis [34] = assay: Compound was evaluated for its antibacterial activity against […] enteritidis; format: functional, Salmonella enterica subsp. enterica serovar Enteritidis; details: Salmonella enterica
Salmonella enteritidis [35] = assay: Compound was evaluated for its antibacterial activity against […] enteritidis 1; format: functional, Salmonella enterica subsp. enterica serovar Enteritidis; details: Salmonella enterica
Salmonella enteritidis [36] = assay: Compound was evaluated for its antibacterial activity against […] enteritidis 2; format: functional, Salmonella enterica subsp. enterica serovar Enteritidis; details: Salmonella enterica
Salmonella enteritidis [37] = assay: Compound was evaluated for its antibacterial activity against […] enteritidis 3; format: functional, Salmonella enterica subsp. enterica serovar Enteritidis; details: Salmonella enterica
Salmonella typhimurium [38] = assay: Compound was evaluated for its antibacterial activity against Salmonella Typhimurium; format: functional, Salmonella enterica subsp. enterica serovar Typhimurium; details: Salmonella enterica
Salmonella typhimurium [39] = assay: Compound was evaluated for its antibacterial activity against Salmonella Typhimurium 1; format: functional, Salmonella enterica subsp. enterica serovar Typhimurium; details: Salmonella enterica
Salmonella typhimurium [40] = assay: Compound was evaluated for its antibacterial activity against Salmonella Typhimurium 2; format: functional, Salmonella enterica subsp. enterica serovar Typhimurium; details: Salmonella enterica
Shigella flexneri = assay: Compound was evaluated for its antibacterial activity against Shigella flexneri ATCC 9199; format: functional
Streptococcus pyogenes = assay: Antibacterial activity against Streptococcus pyogenes 308A; format: functional
Staphylococcus aureus [41] = assay: Antibacterial activity against Staphylococcus aureus 285; format: functional
Staphylococcus aureus [42] = assay: Antibacterial activity against Staphylococcus aureus 503; format: functional
Staphylococcus aureus [43] = assay: Antibacterial activity against Staphylococcus aureus SG 511; format: functional
Escherichia coli [44] = assay: Compound was evaluated for its antibacterial activity against Escherichia coli CCARM 1110 MDR; format: functional
Klebsiella pneumoniae [45] = assay: Compound was evaluated for its antibacterial activity against Klebsiella pneumoniae 7 ESBL; format: functional
Klebsiella pneumoniae [46] = assay: Compound was evaluated for its antibacterial activity against Klebsiella pneumoniae 2 ESBL; format: functional
Klebsiella pneumoniae [47] = assay: Compound was evaluated for its antibacterial activity against Klebsiella pneumoniae 6 ESBL; format: functional
Pseudomonas aeruginosa [48] = assay: Compound was evaluated for its antibacterial activity against Pseudomonas aeruginosa 3 MDR; format: functional
Pseudomonas aeruginosa [49] = assay: Antibacterial activity against Pseudomonas aeruginosa 1592E; remark: listed apart in the source

MIC (Escherichia coli [1]): 0.049 µg/mL (≈ 0.108 µM)
MIC (Escherichia coli [2]): 0.049 µg/mL (≈ 0.108 µM)
MIC (Enterobacter cloacae [3]): 0.049 µg/mL (≈ 0.108 µM)
MIC (Klebsiella aerogenes): 0.049 µg/mL (≈ 0.108 µM)
MIC (Pseudomonas aeruginosa [4]): 0.781 µg/mL (≈ 1.73 µM)
MIC (Pseudomonas aeruginosa [5]): 0.391 µg/mL (≈ 0.864 µM)
MIC (Salmonella typhimurium [6]): 0.098 µg/mL (≈ 0.217 µM)
MIC (Pseudomonas aeruginosa [7]): 3.12 µg/mL (≈ 6.91 µM)
Compound: CO/N=C1/CCN(C(=O)[C@@H]2C[C@H](SC3=C(C(=O)O)N4C(=O)[C@H]([C@@H](C)O)[C@H]4[C@H]3C)CN2)C1

MIC (Enterobacter cloacae [9]): 0.13 µg/mL (≈ 0.296 µM)
MIC (Escherichia coli [10]): 0.016 µg/mL (≈ 0.0365 µM)
MIC (Escherichia coli [11]): 0.03 µg/mL (≈ 0.0684 µM)
MIC (Escherichia coli [12]): 0.03 µg/mL (≈ 0.0684 µM)
MIC (Escherichia coli [13]): 0.016 µg/mL (≈ 0.0365 µM)
MIC (Escherichia coli [14]): 0.016 µg/mL (≈ 0.0365 µM)
MIC (Escherichia coli [1]): 0.025 µg/mL (≈ 0.057 µM)
MIC (Escherichia coli [2]): 0.025 µg/mL (≈ 0.057 µM)
MIC (Escherichia coli [15]): 0.016 µg/mL (≈ 0.0365 µM)
MIC (Escherichia coli [16]): 0.016 µg/mL (≈ 0.0365 µM)
MIC (Escherichia coli [17]): 0.03 µg/mL (≈ 0.0684 µM)
MIC (Escherichia coli [18]): 0.06 µg/mL (≈ 0.137 µM)
MIC (Escherichia coli [19]): 0.016 µg/mL (≈ 0.0365 µM)
MIC (Escherichia coli [20]): 0.016 µg/mL (≈ 0.0365 µM)
MIC (Escherichia coli [21]): 0.06 µg/mL (≈ 0.137 µM)
MIC (Escherichia coli [22]): 0.13 µg/mL (≈ 0.296 µM)
MIC (Escherichia coli [23]): 0.03 µg/mL (≈ 0.0684 µM)
MIC (Enterobacter cloacae [3]): 0.013 µg/mL (≈ 0.0296 µM)
MIC (Klebsiella pneumoniae [24]): 0.25 µg/mL (≈ 0.57 µM)
MIC (Klebsiella pneumoniae [25]): 0.03 µg/mL (≈ 0.0684 µM)
MIC (Klebsiella oxytoca): 0.13 µg/mL (≈ 0.296 µM)
MIC (Klebsiella pneumoniae [26]): 0.03 µg/mL (≈ 0.0684 µM)
MIC (Klebsiella pneumoniae [27]): 0.016 µg/mL (≈ 0.0365 µM)
MIC (Klebsiella pneumoniae [28]): 0.13 µg/mL (≈ 0.296 µM)
MIC (Klebsiella pneumoniae [29]): 0.03 µg/mL (≈ 0.0684 µM)
MIC (Klebsiella pneumoniae [30]): 0.016 µg/mL (≈ 0.0365 µM)
MIC (Klebsiella aerogenes): 0.025 µg/mL (≈ 0.057 µM)
MIC (Pseudomonas aeruginosa [31]): 1 µg/mL (≈ 2.28 µM)
MIC (Pseudomonas aeruginosa [32]): 8 µg/mL (≈ 18.2 µM)
MIC (Pseudomonas aeruginosa [33]): 1 µg/mL (≈ 2.28 µM)
MIC (Pseudomonas aeruginosa [4]): 0.195 µg/mL (≈ 0.445 µM)
MIC (Pseudomonas aeruginosa [5]): 0.391 µg/mL (≈ 0.892 µM)
MIC (Shigella sonnei): 0.016 µg/mL (≈ 0.0365 µM)
MIC (Salmonella enteritidis [34]): 0.016 µg/mL (≈ 0.0365 µM)
MIC (Salmonella enteritidis [35]): 0.016 µg/mL (≈ 0.0365 µM)
MIC (Salmonella enteritidis [36]): ≤ 0.008 µg/mL
MIC (Salmonella enteritidis [37]): 0.016 µg/mL (≈ 0.0365 µM)
MIC (Salmonella typhimurium [6]): 0.025 µg/mL (≈ 0.057 µM)
MIC (Salmonella typhimurium [38]): 0.03 µg/mL (≈ 0.0684 µM)
MIC (Salmonella typhimurium [39]): 0.016 µg/mL (≈ 0.0365 µM)
MIC (Salmonella typhimurium [40]): 0.03 µg/mL (≈ 0.0684 µM)
MIC (Shigella flexneri): 0.016 µg/mL (≈ 0.0365 µM)
MIC (Streptococcus pyogenes): 0.013 µg/mL (≈ 0.0296 µM)
MIC (Staphylococcus aureus [41]): 0.195 µg/mL (≈ 0.445 µM)
MIC (Staphylococcus aureus [42]): 0.098 µg/mL (≈ 0.223 µM)
MIC (Staphylococcus aureus [43]): 0.195 µg/mL (≈ 0.445 µM)
MIC (Escherichia coli [44]): 0.06 µg/mL (≈ 0.137 µM)
MIC (Klebsiella pneumoniae [45]): 0.06 µg/mL (≈ 0.137 µM)
MIC (Klebsiella pneumoniae [46]): 0.03 µg/mL (≈ 0.0684 µM)
MIC (Klebsiella pneumoniae [47]): 0.03 µg/mL (≈ 0.0684 µM)
MIC (Pseudomonas aeruginosa [48]): 8 µg/mL (≈ 18.2 µM)
MIC (Pseudomonas aeruginosa [49]): 0.391 µg/mL (≈ 0.892 µM)
Compound: C[C@@H](O)[C@H]1C(=O)N2C(C(=O)O)=C(S[C@@H]3CN[C@H](C(=O)N4CC/C(=N/O)C4)C3)[C@H](C)[C@H]12
relative t1/2 (DHP-I hydrolysis vs meropenem) [8]: 1.03

Compound: C[C@@H](O)[C@H]1C(=O)N2C(C(=O)[O-])=C(S[C@@H]3CN[C@H](C(=O)Nc4cccc(C(=O)O)c4)C3)[C@H](C)[C@H]12.O.[Na+]
MIC (Enterobacter cloacae [9]): 0.06 µg/mL
MIC (Escherichia coli [10]): ≤ 0.008 µg/mL
MIC (Escherichia coli [11]): 0.03 µg/mL
MIC (Escherichia coli [12]): ≤ 0.008 µg/mL
MIC (Escherichia coli [13]): 0.016 µg/mL
MIC (Escherichia coli [14]): 0.016 µg/mL
MIC (Escherichia coli [15]): ≤ 0.008 µg/mL
MIC (Escherichia coli [16]): ≤ 0.008 µg/mL
MIC (Escherichia coli [17]): 0.016 µg/mL
MIC (Escherichia coli [18]): 0.06 µg/mL
MIC (Escherichia coli [19]): ≤ 0.008 µg/mL
MIC (Escherichia coli [20]): 0.016 µg/mL
MIC (Escherichia coli [21]): 0.06 µg/mL
MIC (Escherichia coli [22]): 0.25 µg/mL
MIC (Escherichia coli [23]): 0.06 µg/mL
MIC (Klebsiella pneumoniae [24]): 1 µg/mL
MIC (Klebsiella pneumoniae [25]): 0.016 µg/mL
MIC (Klebsiella oxytoca): 0.03 µg/mL
MIC (Klebsiella pneumoniae [26]): 0.016 µg/mL
MIC (Klebsiella pneumoniae [27]): 0.016 µg/mL
MIC (Klebsiella pneumoniae [28]): 0.5 µg/mL
MIC (Klebsiella pneumoniae [29]): 0.06 µg/mL
MIC (Klebsiella pneumoniae [30]): ≤ 0.008 µg/mL
MIC (Pseudomonas aeruginosa [31]): 8 µg/mL
MIC (Pseudomonas aeruginosa [32]): 8 µg/mL
MIC (Pseudomonas aeruginosa [33]): 4 µg/mL
MIC (Shigella sonnei): ≤ 0.008 µg/mL
MIC (Salmonella enteritidis [34]): ≤ 0.008 µg/mL
MIC (Salmonella enteritidis [35]): ≤ 0.008 µg/mL
MIC (Salmonella enteritidis [36]): ≤ 0.008 µg/mL
MIC (Salmonella enteritidis [37]): ≤ 0.008 µg/mL
MIC (Salmonella typhimurium [38]): 0.016 µg/mL
MIC (Salmonella typhimurium [39]): ≤ 0.008 µg/mL
MIC (Salmonella typhimurium [40]): ≤ 0.008 µg/mL
MIC (Shigella flexneri): ≤ 0.008 µg/mL
MIC (Escherichia coli [44]): 0.03 µg/mL
MIC (Klebsiella pneumoniae [45]): 0.25 µg/mL
MIC (Klebsiella pneumoniae [46]): 0.016 µg/mL
MIC (Klebsiella pneumoniae [47]): 0.06 µg/mL
MIC (Pseudomonas aeruginosa [48]): 8 µg/mL
